Source: ChEMBL document CHEMBL3272251, “Synthesis of 5-substituted uracil derivatives” (1976)

Key:
Assay type in all cases: functional
Escherichia coli [1] = assay: Antibacterial activity against Escherichia coli B assessed as bacterial growth at 0.1 mM after 20 hrs by turbidometry relative to control
Summary of the method: (§1)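 Tested at 1 × 10^-4 M in broth culture, a lower level chosen for limited solubility. Each inhibitor solution received a 2% inoculum of E. coli B or Staph. aureus stock culture. Incubated 20 hr at 37°C, then growth read as turbidity at 500 nm against untreated controls.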

Staphylococcus aureus [2] = assay: Antibacterial activity against Staphylococcus aureus assessed as bacterial growth at 0.1 mM after 20 hrs by turbidometry relative to control; summary of the method: as §1
Escherichia coli [3] = assay: Antibacterial activity against Escherichia coli B assessed as bacterial growth at 1 mM after 20 hrs by turbidometry relative to control
Summary of the method: (§2)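 Broth culture of E. coli B or Staph. aureus at inhibitor concentration 1 × 10^-3 M. Inoculum was 2% of stock culture added to each inhibitor solution. After 20 hr incubation at 37°C, turbidity was read at 500 nm and compared with controls.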

Staphylococcus aureus [4] = assay: Antibacterial activity against Staphylococcus aureus assessed as bacterial growth at 1 mM after 20 hrs by turbidometry relative to control; summary of the method: as §2

| SMILES | Activity (Escherichia coli [1]) | Activity (Staphylococcus aureus [2]) | Activity (Escherichia coli [3]) | Activity (Staphylococcus aureus [4]) |
| --- | --- | --- | --- | --- |
| O=C(O)/C=C/c1c[nH]c(=O)[nH]c1=O | 90% | 90% |  |  |
| O=C(CO)c1c[nH]c(=O)[nH]c1=O |  |  | 90% | 90% |
| C[N+](C)(C)CC(=O)c1c[nH]c(=O)[nH]c1=O.[Br-] |  |  | 90% | 90% |
| Nc1nc(-c2c[nH]c(=O)[nH]c2=O)cs1 |  |  | 90% | 90% |
| O=c1[nH]cc(-c2c[nH]cn2)c(=O)[nH]1 | 90% | 90% |  |  |
| O=c1[nH]cc(-c2ncc[nH]2)c(=O)[nH]1 | 90% | 90% |  |  |
